Experimental data as given in PubChem BioAssay AID463076 (The Scripps Research Institute Molecular Screening Center, 2010).
Calls of active or inactive are those of the source.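 Rule for the calls: active = compounds blocking FLT3 kinase activity with IC50 at or below 1000 nM; inactive = IC50 above 1000 nM.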

Target: Receptor-type tyrosine-protein kinase FLT3 (Homo sapiens) (UniProt P36888)
Assay: inhibitors of human FLT3 tyrosine kinase – biochemical, radioactive 33P-ATP, powder samples, selectivity assay for CK1d inhibitor project, late-stage follow-up (AID 463076)
Conditions: purified FLT3, 33P-ATP Abltide filter-binding assay
In short: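 Test system: cell-free kinase reaction; medium: Hepes buffer pH 7.5 with 10 mM MgCl2, DTT, 1% DMSO; also added: 33P-ATP and peptide substrate; compound dosing: 10 doses, 1:3 steps, top 50 µM; times: kinase reaction 120 min at room temperature; measured by: radiometric filter-binding readout; read-out basis: IC50 from signal ratio curve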

Receptor-type tyrosine-protein kinase FLT3 (Homo sapiens), sequence (P36888 whole entry, looked up): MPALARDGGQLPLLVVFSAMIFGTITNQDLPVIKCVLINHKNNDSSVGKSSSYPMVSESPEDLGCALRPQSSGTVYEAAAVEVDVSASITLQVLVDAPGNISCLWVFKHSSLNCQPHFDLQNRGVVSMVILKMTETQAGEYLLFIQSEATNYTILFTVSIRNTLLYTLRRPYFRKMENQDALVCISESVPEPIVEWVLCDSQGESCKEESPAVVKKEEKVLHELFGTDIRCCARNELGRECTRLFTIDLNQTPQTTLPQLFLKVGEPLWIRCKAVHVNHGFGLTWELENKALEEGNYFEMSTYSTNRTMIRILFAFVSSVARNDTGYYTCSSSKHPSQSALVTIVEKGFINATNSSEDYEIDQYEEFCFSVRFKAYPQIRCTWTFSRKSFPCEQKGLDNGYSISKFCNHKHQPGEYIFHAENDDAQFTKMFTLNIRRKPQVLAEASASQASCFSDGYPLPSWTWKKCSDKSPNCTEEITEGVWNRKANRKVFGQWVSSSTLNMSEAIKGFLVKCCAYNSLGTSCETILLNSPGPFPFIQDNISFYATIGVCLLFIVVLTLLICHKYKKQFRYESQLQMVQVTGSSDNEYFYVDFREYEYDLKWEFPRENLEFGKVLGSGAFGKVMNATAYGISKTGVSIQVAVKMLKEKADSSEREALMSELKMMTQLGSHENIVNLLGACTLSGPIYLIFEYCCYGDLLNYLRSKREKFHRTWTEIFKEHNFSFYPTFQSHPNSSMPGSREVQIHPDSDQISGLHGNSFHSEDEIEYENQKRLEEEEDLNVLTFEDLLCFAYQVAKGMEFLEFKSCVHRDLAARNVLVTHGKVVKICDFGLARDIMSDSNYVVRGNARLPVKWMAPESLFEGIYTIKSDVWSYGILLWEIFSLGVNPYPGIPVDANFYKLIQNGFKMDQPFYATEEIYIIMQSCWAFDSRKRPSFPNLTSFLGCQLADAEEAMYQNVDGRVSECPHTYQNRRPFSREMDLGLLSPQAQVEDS

## Clc1ccc2nc(CNc3nc(N4CCOCC4)nc4c3ncn4-c3ccsc3)[nH]c2c1
  IC50: 301 nM

## Cc1ccnc(NC(=O)CCCOc2cc(=O)n(C)c3ccccc23)c1
  IC50: inactive

## FC(F)(F)c1cccc2[nH]c(CNc3nc(N4CCOCC4)nc4c3ncn4-c3ccsc3)nc12
  IC50: 262 nM

## N#Cc1ccc2nc(CNc3nc(N4CCOCC4)nc4c3ncn4-c3ccsc3)[nH]c2c1
  IC50: 62 nM

## CCOC(=O)c1cccc2[nH]c(CNc3nc(N4CCOCC4)nc4c3ncn4-c3ccsc3)nc12
  IC50: 548 nM

## CC(C)n1cnc2c(NCc3nc4c([N+](=O)[O-])cccc4[nH]3)nc(N3CCOCC3)nc21
  IC50: inactive

## c1ccc2cc3[nH]c(CNc4nc(N5CCOCC5)nc5c4ncn5-c4ccsc4)nc3cc2c1
  IC50: 975 nM

## COc1ccc2nc(CNc3nc(N4CCOCC4)nc4c3ncn4-c3ccsc3)[nH]c2c1
  IC50: 14 nM

## O=[N+]([O-])c1cccc2[nH]c(CNc3nc(N4CCOCC4)nc4c3ncn4-c3ccsc3)nc12
  IC50: 305 nM

## FC(F)(F)c1ccc2nc(CNc3nc(N4CCOCC4)nc4c3ncn4-c3ccsc3)[nH]c2c1
  IC50: 509 nM

## Fc1ccc2nc(CNc3nc(N4CCOCC4)nc4c3ncn4-c3ccsc3)[nH]c2c1
  IC50: 79 nM

## O=[N+]([O-])c1ccc2nc(CNc3nc(N4CCOCC4)nc4c3ncn4-c3ccsc3)[nH]c2c1
  IC50: 240 nM

## c1ccc2[nH]c(CNc3nc(N4CCOCC4)nc4c3ncn4-c3ccsc3)nc2c1
  IC50: 100 nM
